# Only some compounds are listed: those with a hit (about 3.5% of all), similar ones and a draw of the others.
# MrgX1 ag: agonists of human MrgX1 receptor, primary screen, HEK293 cells, Fluo-4 calcium flux | Fluo-4 calcium fluorescence, agonist mode; active compounds read high | B-score at 10 µM | hit rate 0.44% among 310,000 | AID 588627, 2011;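 active = calcium response B-score plate-corrected fluorescence ratio at least 3 library SD, with starting fluorescence B-score inside 5 SD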
# Target sequence (Q96LB2 whole entry, looked up): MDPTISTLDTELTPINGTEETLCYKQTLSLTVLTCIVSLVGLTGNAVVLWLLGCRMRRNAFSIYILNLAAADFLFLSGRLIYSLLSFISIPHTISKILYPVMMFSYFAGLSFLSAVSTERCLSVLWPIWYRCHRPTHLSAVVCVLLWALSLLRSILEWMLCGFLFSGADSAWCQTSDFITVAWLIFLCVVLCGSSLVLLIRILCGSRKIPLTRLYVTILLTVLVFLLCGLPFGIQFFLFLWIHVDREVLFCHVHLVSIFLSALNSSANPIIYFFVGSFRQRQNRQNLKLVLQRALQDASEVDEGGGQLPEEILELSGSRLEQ
#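 Assay system: stable human MrgX1 HEK293 cell line. Quantity: 15,000 cells per well. Schedule: cells plated overnight, dye loaded 0.5 h 37 °C, 0.5 h room temperature. Detection: Fluo-4 NW calcium-flux fluorescence, kinetic read. Read-out basis: peak-minus-minimum fluorescence over baseline, converted to B scores. Control set: positive and negative control wells on each plate.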
# MrgX1 antagonist: antagonists of human MrgX1 receptor, primary screen, HEK293 cells, Fluo-4 calcium flux | Mas-related G-protein coupled receptor member X1 (Homo sapiens), Q96LB2 | BAM8-22 antagonism; active compounds read low | B-score at 10 µM | hit rate 1.3% among 310,000 | AID 588676, 2011;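 active = calcium-response B-score plate-corrected more than 3 library SD below zero, starting fluorescence within 5 deviations, no agonist response on first addition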;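 note: peak minus trough fluorescence over baseline after final BAM8-22 challenge near maximal dose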
# RGS4 pot: RGS4 potentiators or activators, primary screen, cell-based, HEK293 M3R inducible RGS4, calcium flux | hit rate 0.92% among 310,000 | B-score at 10 µM | carbachol calcium flux Fluo4; active compounds read low | AID 463111, 2010;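 active = B-score of the integrated calcium signal more than 4 SD below the library mean, with starting fluorescence not abnormally high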;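 note: negative B-score means reduced calcium response which marks RGS4 activation or potentiation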
#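 Assay system: HEK293 FlpIn-TREx cells, stable M3R, doxycycline-inducible RGS4 / Probe or stimulus: carbachol, ECmax concentration / Times: overnight RGS4 induction, 30 min dye load 37 °C, 20 min compound RT / Signal: kinetic calcium fluorescence imaging with Fluo4-AM dye, 2 µM / Measure: Agonist-evoked peak-minus-minimum fluorescence over baseline, integrated ratio, B score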
# RGS4 block: RGS4 inhibitors, primary screen, cell-based, HEK293 M3R inducible RGS4, calcium flux; Regulator of G-protein signaling 4 (Homo sapiens), P49798; Fluo-4 calcium flux; active compounds read high; triggered by carbachol at its EC20; B-score at 10 µM; hit rate 0.45% among 310,000;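 active = B-score, a plate-corrected calcium signal, over three deviations above library mean, with baseline fluorescence within five deviations of library mean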;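 note: RGS4 expression induced by doxycycline in cells with stable M3 receptor; B-score is computed from the integrated fluorescence ratio over baseline after carbachol; higher B-score means a larger calcium signal and so more RGS4 inhibition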
# Target sequence (P49798 whole entry, looked up): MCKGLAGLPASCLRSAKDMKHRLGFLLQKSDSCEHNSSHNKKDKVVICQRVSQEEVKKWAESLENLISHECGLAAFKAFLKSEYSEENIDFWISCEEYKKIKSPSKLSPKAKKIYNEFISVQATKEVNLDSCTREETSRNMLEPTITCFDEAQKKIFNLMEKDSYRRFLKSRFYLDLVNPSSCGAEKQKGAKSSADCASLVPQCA
# MrgX1 allo act: positive allosteric modulators of MrgX1, primary screen, HEK293 cells, Fluo-4 calcium flux; Mas-related G-protein coupled receptor member X1 (Homo sapiens), Q96LB2; FDSS; active compounds read high; B-score at 10 µM; hit rate 0.63% among 310,000; AID 588675, 2011;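 active = plate-corrected calcium response at least 3 library SD above typical, normal starting fluorescence, not activating the receptor alone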;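 note: compound read alongside a low EC10 to EC30 dose of BAM8-22 agonist; peak minus trough fluorescence over baseline measured at the second addition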
# RGS4 block valid: enhanced carbachol calcium response, M3R/RGS4 cells, RGS4 inhibitor project, cell-based, validation screen, HEK293 M3R/RGS4, calcium flux | shares compounds with RGS4 block | carbachol calcium Fluo-4 fluorescence; carbachol added at its EC20; 0 = buffer wells, 100 = carbachol control | calcium response, % at 10 µM | hit rate 65% among 1,700 | AID 492999, 2010;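 active = duplicate-averaged calcium response above the buffer-only control mean plus 5 SD of those controls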;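 note: integrated fluorescence ratio F max minus min over baseline F0; higher response in RGS4-induced cells means RGS4 inhibition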
# M3R Ca ctr: carbachol calcium response in non-induced M3R cells, confirmation, counter-screen for RGS4 inhibitor project, cell-based, HEK293 M3R | activity (percent), % at 10 µM | shares compounds with RGS4 block | carbachol calcium Fluo-4; submaximal (EC20) carbachol stimulus; buffer wells 0%, carbachol control wells 100% | hit rate 20% among 1,900; call rule not given here;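 note: RGS4 induction absent so cells express M3R without RGS4; higher means more calcium signal and flags a non-specific hit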
# RGS4 inh ctr2: second counter-screen for RGS4 inhibitors: non-induced cells without carbachol; shares compounds with RGS4 block; HEK293 M3R/RGS4 non-induced, Fluo-4 calcium, no carbachol; normalised: buffer wells 0%, carbachol wells 100%; calcium response (agonist-mode artifact), % at 10 µM; hit rate 22% among 1,900;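 active = duplicate-averaged calcium rise in uninduced cells above buffer wells' mean plus 5 SD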
# A number is an active result; i = inactive; nt = no result shown.
SMILES,MrgX1 ag,MrgX1 antagonist,RGS4 pot,RGS4 block,MrgX1 allo act,RGS4 block valid,M3R Ca ctr,RGS4 inh ctr2
Cc1cc(N2CCN(c3ccccc3Cl)CC2)n2cc(-c3ccccc3)nc2n1,i,i,i,6,i,28%,i,i
O=C(NC(=S)Nc1ccccc1)c1ccc(-c2ccccc2)cc1,i,i,i,i,i,nt,nt,nt
O=C(CSc1cccc[n+]1[O-])Nc1cc2c(cc1Cl)C(=O)c1ccccc1C2=O,i,i,i,12,i,65%,i,i
COc1ccc(-c2nsc3c(N4CCN(C(=O)c5ccco5)CC4)ncnc23)cc1,i,i,i,i,i,i,i,i
COC(=O)c1cn(C(=O)/C=C/c2ccc(OC)c(OC)c2)c2ccccc12,i,i,i,4.7,i,i,i,i
O=C(C1=C(O)C(=O)N(Cc2ccco2)C1c1ccccc1F)c1cccs1 (stereo unspecified),i,i,i,i,i,nt,nt,nt
COc1cc2c(cc1[N+](=O)[O-])n(C(C)C)c(=O)n2C(C)C,i,i,i,4.8,i,i,39%,i
Cc1nc(N)c(C#N)c(-c2ccc3c(c2)OCO3)c1C,i,i,i,i,i,nt,nt,nt
Cc1ccc(/C(O)=C2/C(=O)C(=O)N(CCCn3ccnc3)C2c2ccccn2)cc1 (stereo unspecified),nt,nt,i,i,nt,nt,nt,nt
C=C1C(=O)[C@@]23[C@H](O)C[C@@H]4C(C)(C)CC[C@H](O)[C@@]4(C)[C@@H]2CC[C@@H]1[C@H]3O,i,i,i,4.9,i,i,i,i
CCCCn1c(/N=C/c2c[nH]c3ccccc23)nc2ccccc21,i,i,i,i,i,nt,i,i
CNC[C@H](O)c1ccc(O)c(O)c1,39,i,i,4.9,i,32%,57%,i
N#C/C(=C\c1cccc(Br)c1)C(=O)N1CCCCC1,i,i,i,6.5,i,25%,i,i
Cc1cc(/C=C(\C#N)C(=O)N2CCCCC2)cc(C)c1O,i,i,i,i,i,nt,nt,nt
Cc1ccc(S(=O)(=O)/N=C2/NC(=O)/C(=C/c3ccncc3)S2)cc1,i,i,i,4.9,i,16%,i,i
CC(=O)OCCNc1cc(Sc2nc3ccccc3[nH]2)c2nonc2c1[N+](=O)[O-],i,i,i,15,i,6.5%,i,i
Cc1ccc(NC(=O)c2c(C)nc(Nc3nc4ccccc4o3)nc2C)cc1,i,i,i,i,i,nt,i,i
O=C(COc1cccc(Br)c1)N/N=C/C(=O)c1ccccc1,i,i,i,4.7,i,8.0%,i,i
COc1ccc(CCNC(=O)CC2COc3ccccc3O2)cc1OC (stereo unspecified),i,i,i,13.3,i,i,i,i
CC(=O)c1c(C)oc2c1cc(NS(=O)(=O)c1ccc(C(=O)O)cc1)c1ccccc12,i,i,i,i,i,nt,i,i
COc1cc(/C=N/NC(=O)C23CC4CC(CC(C4)C2)C3)cc(Br)c1O,i,i,i,i,i,nt,nt,nt
COc1ccc(C(C[N+](=O)[O-])c2c(-c3ccccc3)cc3ccccn23)c(OC)c1 (stereo unspecified),54,i,i,i,i,i,i,20%
CCN(c1ccc(OC)cc1)S(=O)(=O)c1cc(-c2cc(C)no2)ccc1C(C)C,i,i,i,i,i,nt,nt,nt
CCn1cc([N+](=O)[O-])c(C(=O)N2N=C(c3ccc4ccccc4c3)CC2c2ccccc2O)n1 (stereo unspecified),i,i,i,i,i,nt,i,i
N#CCSc1nnc(-c2ccc3c(c2)OCO3)o1,i,i,i,i,i,nt,nt,nt
SMILES,MrgX1 ag,MrgX1 antagonist,RGS4 pot,RGS4 block,MrgX1 allo act,RGS4 block valid,M3R Ca ctr,RGS4 inh ctr2
O=C(NC(n1ccc(=O)[nH]c1=O)C(Cl)(Cl)Cl)C12CC3CC(CC(C3)C1)C2 (stereo unspecified),i,i,i,i,i,nt,nt,nt
CC(C(=O)Nc1cccc([N+](=O)[O-])c1)N1C(=O)NC2(CCCC2)C1=O (stereo unspecified),i,i,i,i,i,nt,nt,nt
O=C1Nc2ccccc2C1=Nc1cccc(Cl)c1,50.6,i,i,41.3,i,28.0%,54.5%,16.0%
CCN(CC)CCNC(=O)c1cc([N+](=O)[O-])c(N(C)C)cc1OC,i,i,i,i,i,nt,nt,nt
CC(=O)Oc1cc2cccc(OC(C)=O)c(=O)c2c(OC(C)=O)c1OC(C)=O,i,i,i,i,i,nt,nt,nt
CC(=O)Nc1ccc(Nc2cc(C)nc3c(-c4ccccc4)c(C)nn23)cc1,i,i,i,8.6,i,13%,i,i
CCOc1ccc(/C=N/Nc2nc(C)cs2)c(O)c1,i,i,i,i,i,nt,nt,nt
Cc1csc(SCC(=O)NC(=O)C2CCCCC2)n1,i,i,i,i,i,nt,nt,nt
Cc1ccccc1OCc1nnc(SCC(=O)Nc2ccc3c(c2)oc2ccccc23)n1C,i,i,i,5.1,i,14.5%,i,i
Cc1ccc(-c2nc3cnccn3c2Nc2ccccc2)o1,i,i,i,10.1,i,i,i,i
O=[N+]([O-])c1ccc(CSC2=NCCS2)cc1,i,i,i,i,i,nt,nt,nt
N#Cc1c(N2CCOCC2)nc(-c2ccco2)c2c1CCCC2,i,i,i,i,i,i,i,i
Cc1cc(N=Cc2cc(Br)ccc2O)no1,i,i,i,7.2,i,7.5%,i,i
CC(NC(=O)/C(C#N)=C/c1ccc(C(=O)O)cc1)c1ccccc1 (stereo unspecified),i,i,i,13,i,44%,40%,i
O=C(NCCN1CCOCC1)c1cc2ccccc2o1,i,i,i,i,i,nt,nt,nt
Cc1cccc(OCC(=O)Nc2ccccc2N2CCCCC2)c1C,i,i,i,i,i,nt,nt,nt
COCCCNC(=O)C1Cc2cc(S(=O)(=O)N3CCCC3)ccc2N1C(C)=O (stereo unspecified),i,i,i,i,i,nt,nt,nt

# Screening data: PubChem, Johns Hopkins Ion Channel Center
